Reference: ChEMBL document CHEMBL1135330, “Synthesis and evaluation of 4-hydroxyphenylacetic acid amides and 4-hydroxycinnamamides as antioxidants” (Bioorg Med Chem Lett, 2002)

Assays:
Rattus norvegicus [1] = species: Rattus norvegicus; test: Compound was tested for its DPPH radical scavenging activity in rat brain homogenates; type: functional
Rattus norvegicus [2] = species: Rattus norvegicus; test: Compound was tested for its inhibitory concentration against formation of lipid peroxides in rat brain homogenates by thiobarbituric acid reactive substances (TBARS) assay according to the method of Stocks.; type: functional
Procedure, shortened: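 Lipid peroxidation was run on rat brain homogenate (pH 7.4) supernatant after 1000 × g for 10 min. It was started with 0.02 mM FeCl2 and 0.25 mM ascorbic acid for 30 min at 37 °C and stopped with perchloric acid. After re-centrifugation, the supernatant was reacted with 0.5% TBA at 80 °C for 1 h, cooled, and read at 532 nm.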

Rattus norvegicus [3] = species: Rattus norvegicus; test: Neuroprotective action was estimated in terms of its inhibitory concentration against superoxide and hydroxyl radicals measured by the leakage of cytoplasmic enzyme lactate dehydrogenase (LDH).; type: functional
Rattus norvegicus [4] = species: Rattus norvegicus; test: Neuroprotective action was estimated in terms of its inhibitory concentration against superoxide and hydroxyl radicals measured by the leakage of cytoplasmic enzyme lactate dehydrogenase (LDH); found highly potent; type: functional
Rattus norvegicus [5] = species: Rattus norvegicus; test: Compound was evaluated for its inhibitory concentration against [Fe2+]/AA- induced oxidative neuronal damage in primary cultured rat cortical cells; type: functional, cell-based
Procedure, shortened: (§1)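 Primary rat cortical cultures at 12–14 days in vitro were HBSS-washed and exposed for 2 h to Fe2+ (100 μM)/ascorbic acid (25 μM), with compound at various concentrations present during the insult. Cultures were then washed and held in MEM plus 21 mM glucose at 37 °C, 5% CO2.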

Rattus norvegicus [6] = species: Rattus norvegicus; test: Compound was evaluated for its inhibitory concentration against X/XO- induced oxidative neuronal damage in primary cultured rat cortical cells; type: functional, cell-based
Procedure, shortened: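 Primary rat cortical cultures at 12–14 days in vitro were washed with HBSS and exposed for 10 min to xanthine (0.5 mM)/xanthine oxidase (10 mU/mL), with compound at various concentrations present during the insult. They were then washed and kept in MEM plus 21 mM glucose at 37 °C, 5% CO2.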

Rattus norvegicus [7] = species: Rattus norvegicus; test: Compound was evaluated for its inhibitory concentration against hydrogen peroxide- induced oxidative neuronal damage in primary cultured rat cortical cells; type: functional, cell-based
Procedure, shortened: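 Cortical cultures from rat, 12–14 days in vitro, were HBSS-washed and exposed to H2O2 for 5 min, with compound at various concentrations present during the exposure. Cultures were then washed and kept in MEM plus 21 mM glucose at 37 °C, 95% air/5% CO2.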

Rattus norvegicus [8] = species: Rattus norvegicus; test: Neuroprotective action was estimated in terms of its inhibitory concentration against [Fe2+]/AA- induced toxicity; type: functional; procedure, shortened: as §1

For CCOc1cc(CC(=O)NCCCc2ccc(C)c(C)c2)ccc1O, the IC50 (Rattus norvegicus [1]) was 182 µM and the IC50 (Rattus norvegicus [2]) was 24 µM.

COc1cc(/C=C/C(=O)NCCCc2ccc(C)c(C)c2)ccc1O gave an IC50 (Rattus norvegicus [1]) of 82.2 µM and an IC50 (Rattus norvegicus [2]) of 9.94 µM.

Work on Cc1c(C)c2c(c(C)c1O)CC[C@@](C)(CCC[C@H](C)CCC[C@H](C)CCCC(C)C)O2 [ALPHA-TOCOPHEROL] yielded an IC50 (Rattus norvegicus [2]) of 4.68 µM.

Cc1ccc(CCCNC(=O)Cc2ccc(O)c(O)c2)cc1C showed an IC50 (Rattus norvegicus [3]) of 2.4 µM, an IC50 (Rattus norvegicus [4]) of 2.4 µM and an IC50 (Rattus norvegicus [5]) of 2.4 µM. It also gave an IC50 (Rattus norvegicus [6]) of 3.3 µM, an IC50 (Rattus norvegicus [7]) of 6.03 µM and an IC50 (Rattus norvegicus [1]) of 31 µM. The IC50 (Rattus norvegicus [2]) was 2.6 µM.

With COc1cc(/C=C/C(=O)NCCCc2ccc(C)c(C)c2)cc(OC)c1O the IC50 (Rattus norvegicus [8]) was 5.4 µM, the IC50 (Rattus norvegicus [1]) was 89.1 µM and the IC50 (Rattus norvegicus [2]) was 3.41 µM.

Cc1ccc(CCCNC(=O)Cc2cc(O)c(O)c(O)c2)cc1C showed an IC50 (Rattus norvegicus [5]) of 26.8 µM, an IC50 (Rattus norvegicus [6]) of 34.8 µM and an IC50 (Rattus norvegicus [7]) of 35 µM. The IC50 (Rattus norvegicus [1]) was 21.3 µM and the IC50 (Rattus norvegicus [2]) was 1.81 µM.

With Cc1ccc(CCCNC(=O)Cc2ccc(O)c(Oc3ccccc3)c2)cc1C the IC50 (Rattus norvegicus [1]) was > 300 µM and the IC50 (Rattus norvegicus [2]) was 32 µM.

Work on COc1cc(CC(=O)NCCCc2ccc(C)c(C)c2)cc(OC)c1O yielded an IC50 (Rattus norvegicus [1]) of 50.1 µM and an IC50 (Rattus norvegicus [2]) of 11.8 µM.

Cc1ccc(CCCNC(=O)Cc2ccc(O)c(OC(C)C)c2)cc1C was tested, and the IC50 (Rattus norvegicus [8]) was 34.2 µM, the IC50 (Rattus norvegicus [1]) was > 300 µM and the IC50 (Rattus norvegicus [2]) was 19.4 µM.

With CCCCOc1cc(CC(=O)NCCCc2ccc(C)c(C)c2)ccc1O the IC50 (Rattus norvegicus [8]) was 4.2 µM, the IC50 (Rattus norvegicus [1]) was 162 µM and the IC50 (Rattus norvegicus [2]) was 9.28 µM.

With COc1cc(CC(=O)NCCCc2ccc(C)c(C)c2)ccc1O the IC50 (Rattus norvegicus [1]) was 179 µM and the IC50 (Rattus norvegicus [2]) was 25.9 µM.

Cc1cc(C(C)(C)C)c(O)c(C(C)(C)C)c1 [BUTYLATED HYDROXYTOLUENE] was tested, and the IC50 (Rattus norvegicus [2]) was 4.03 µM.

Cc1ccc(CCCNC(=O)/C=C/c2ccc(O)c(O)c2)cc1C showed an IC50 (Rattus norvegicus [5]) of 23.7 µM, an IC50 (Rattus norvegicus [6]) of 2.54 µM and an IC50 (Rattus norvegicus [7]) of 5.91 µM. The IC50 (Rattus norvegicus [1]) was 34.3 µM and the IC50 (Rattus norvegicus [2]) was 1.11 µM.

Cc1c(C)c2c(c(C)c1O)CCC(C)(C(=O)O)O2 (stereo unspecified) [TROLOX] gave an IC50 (Rattus norvegicus [5]) of 431 µM, an IC50 (Rattus norvegicus [6]) of 202 µM and an IC50 (Rattus norvegicus [7]) of 330 µM.
